pIC50: −log10 of the molar value.
Key:
[1] = Cytotoxicity against human iPSC-derived neurons assessed as effect on cell-rounding; format: tissue-based; conditions: induced pluripotent stem cell-derived neuron
[2] = Cytotoxicity against human iPSC-derived neurons assessed as decrease in SNAP25 signal; format: tissue-based; conditions: induced pluripotent stem cell-derived neuron
HEK293 [3] = assay: Cytotoxicity against HEK293 cells assessed inhibition of cell proliferation up to 100 uM after 24 hrs by MTT assay; format: cell-based; conditions: human, hek293, 24 h
Outline: (§1)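 HEK293T cells in DMEM with 10% FBS and 1% Pen Strep were seeded at 5,000 cells/well and left 24 h at 37 °C, 5% CO2. Compounds were then added as 2-fold dilutions from 100 to 3.13 μM (1% DMSO) for 24 h. MTT was added for 4 h, and formazan was dissolved in acidified isopropanol. A570 was read with 630 nm background subtracted, normalized to DMSO control, and fitted with a four-parameter curve for IC50.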

HEK293 [4] = assay: Cytotoxicity against HEK293 cells assessed inhibition of cell proliferation after 24 hrs by MTT assay; format: cell-based; conditions: Homo sapiens, HEK293, 24 h; outline: as §1

Compound | Activity [1] | Activity [2] | Activity (HEK293 [3]) | pIC50 (HEK293 [4])
CS(=O)(=O)SCCCCCCNC(=O)CC(CC(=O)NO)c1ccc(Cl)cc1Cl (configuration not stated) | Toxic | Toxic | – | –
CS(=O)(=O)SCCCCCCCN(O)C(=O)/C=C/c1ccc(Cl)cc1Cl | Non-Toxic | Non-Toxic | – | –
CS(=O)(=O)SCCCCCNC(=O)CC(CC(=O)NO)c1ccc(Cl)cc1Cl (configuration not stated) | Toxic | Toxic | – | –
CCCCCNC(=O)CC(CC(=O)NO)c1ccc(Cl)cc1Cl (configuration not stated) | – | – | Non-Toxic | –
CS(=O)(=O)SCCCCCN(O)C(=O)/C=C/c1ccc(Cl)cc1Cl | Non-Toxic | Non-Toxic | – | –
CS(=O)(=O)SCCCCNC(=O)CC(CC(=O)NO)c1ccc(Cl)cc1Cl (configuration not stated) | Toxic | Toxic | – | –
CS(=O)(=O)SCCCCCCN(O)C(=O)/C=C/c1ccc(Cl)cc1Cl | Non-Toxic | Non-Toxic | – | 4.22
CS(=O)(=O)SCCCNC(=O)CC(CC(=O)NO)c1ccc(Cl)cc1Cl (configuration not stated) | Toxic | Toxic | Non-Toxic | –

From ChEMBL document CHEMBL4665791 (J Med Chem, 2020)
